The list is not random: actives were taken first. Their share in the collection is about 6.4%.
HUVEC inhibit: blocks proliferation of human endothelial cells. HUVEC proliferation, CellTiter-Glo luminescence, 72 h; hits give low values. hit rate 1.1% among 86,000. viability, % at 10 µM (by protocol);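 active means viability at or below 30%; inactive means viability above 30%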;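 further: 100% = median luminescence of DMSO-only cell control wells on each plate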
Jurkat tox 60K: cytotoxic compounds reducing Jurkat cell viability; inhibition, % at 4 µM; Jurkat E6.1 viability, ATP luminescence, 48 h; hit rate 1.2% among 56,000;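 active means inhibition above the mean inhibition of all tested compounds plus 3 SD, cut at about 28% in these data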
H69AR inhibit: growth inhibitors of human H69AR lung tumor cells; viability, % at 10 µM; hit rate 6% among 85,000; H69AR lung tumor viability, ATP luminescence, 72 h; hits give low values; AID 598;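 active means viability at or below 40%; inactive means viability above 40%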;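 further: multidrug resistant small cell line overexpressing MRP-1 efflux transporter; 100% = mean luminescence of untreated control wells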
Ecoli tolC: blocks growth of E. coli BW25113 tolC mutant | AID 573 | OD615 | hit rate 2.2% among 65,000 | growth inhibition, % at 10 µM (by protocol);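 active means growth inhibition at or above a cutoff equal to the mean over every tested compound plus 3 SD, cut at about 60% in these data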;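 further: growth measured after 20 h incubation at 37 °C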
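System: E. coli ΔtolC::kan strain BW25113; Buffer or medium: LB broth supplemented with 50 µg/mL kanamycin; Compound: 10 µM final, single dose; Incubation: bacterial growth with compound for 20 h at 37 °C; Signal: A615 absorbance measurement; Evaluation: growth inhibition in percent.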
Ecoli WT expand: blocks growth of wild type E. coli BW25113. OD600 absorbance. growth inhibition, % at 100 µM. hit rate 0.15% among 98,000;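 active means growth inhibition above about 50% at one test dose, limit read from the data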;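 further: growth measured after 20 h incubation at 37 °C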
Fibroblast inh: blocks proliferation of human lung fibroblasts. LL 47 human lung fibroblast viability, ATP luminescence; hits give low values. viability, % at 10 µM. hit rate 1.1% among 85,000;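 active means viability at or below 50% in the single dose screen; inactive means viability above 50%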;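 further: compound exposure lasted 72 h before the ATP readout; 100% = median luminescence of untreated cell-only wells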
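Test system: LL 47 human lung fibroblasts; Quantity: 1,150 cells/well; Buffer or medium: IMEM plus 15% FBS; Dosing: tenfold compound dosing solution, DMSO at 0.1%; Timing: overnight cell rest, 72 h compound treatment at 37 °C; Detection: ATP-based CellTiter-Glo luminescent readout; Read-out basis: viability percentage against median untreated-cell control; Controls: cell-only wells, no compound.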
* = called active by the depositor; . = no result shown.

SMILES	HUVEC inhibit	Jurkat tox 60K	H69AR inhibit	Ecoli tolC	Ecoli WT expand	Fibroblast inh
O=C(Nc1nc(-c2ccccc2)cs1)c1cccs1	77	7	74	98*	-8	95
Oc1ccc2ccccc2c1/C=N/c1nc2c(s1)CCCC2	.	.	.	.	13	.
CN(CC(=O)Nc1ccc(F)c(F)c1F)c1cnccn1	69	4	95	-11	23	93
CCOC(=O)c1sc(=NC(=O)c2ccc(OC)c(OC)c2)n(C)c1C	77	4	20*	13	-5	97
CCOC(=O)C1CN(c2cc3c(cc2F)c(=O)c(C(=O)O)cn3CC)OC1C(=O)OCC (centres undefined)	97	0	73	98*	10	107
Cc1cc(C)n(-c2ccc(C(=O)Nc3ccc(S(=O)(=O)NCc4ccco4)cc3)cc2)n1	58	65*	65	35	-7	87
CCOC(=O)Cc1c(C)nc2c(-c3ccccc3)c(C)[nH]n2c1=O	95	.	88	.	-2	92
COc1ccccc1N=c1oc2c(OC)cccc2cc1C(=O)NCc1ccco1	61	-2	15*	-10	-7	86
CCOC(=O)c1cnc2nc[nH]n2c1=O	93	4	93	-6	.	97
c1ccc(CCCNc2ncnc3nc[nH]c23)cc1	88	0	85	1	7	93
C=CCn1c(=O)n2ncnc2c2c3c(sc21)CCCC3	82	.	91	.	3	95
COc1ccc2c(c1OC)C(=O)N1c3ccccc3C(=O)N(c3ccccc3F)C21 (centres undefined)	65	.	3.7*	18	1	98
COc1cccc(C2CC(c3ccccc3)Nc3ncnn32)c1 (centres undefined)	99	-4	98	-13	10	99
CCOC(=O)C(C(=O)Nc1ccc(C)cc1)C1CCCCC1 (centres undefined)	80	.	23*	.	-2	89
CCc1ccc2[nH]c(=O)c(C(c3nnnn3CCOC)N3CCN(c4ccc(F)cc4)CC3)cc2c1 (centres undefined)	75	-6	65	78*	0	96
Nc1c(C(=O)NCc2ccc3c(c2)OCO3)c2nc3ccccc3nc2n1CCCN1CCOCC1	20*	5	1.1*	95*	0	62
CC(C)(C)NC(=O)c1cccc(NC(=O)c2ccco2)c1	107	.	63	.	.	108
COc1ccc(-c2cn3c(C)c(C(=O)Nc4cccc(NC(C)=O)c4)sc3n2)cc1	23*	14	26*	-6	-13	88
Cc1ccc(S(=O)(=O)N(C)c2ccc(NS(C)(=O)=O)cc2)cc1	96	-1	89	5	3	93
COc1ccc(-c2nnc(NC(=O)c3ccccc3C)o2)cc1	31	43*	74	100*	.	74
CCN(CC)CC#CCC(O)(c1ccccc1)C1CCCC1 (centres undefined)	86	.	99	.	.	94
CC(C)(C)S(=O)(=O)c1nc2ccccc2s1	90	.	79	.	7	98
CCOc1ccc2nc(NC(=O)Nc3cccs3)sc2c1	60	-4	35*	43	.	89
CCN(CCCNC(=O)CCc1nc(-c2ccc(OC)cc2)no1)c1cccc(C)c1	100	.	84	57	-4	94
C=CCn1c(N)c(C(=O)OC(C)CC)c2nc3ccccc3nc21 (centres undefined)	76	2	109	22	0	93
SMILES	HUVEC inhibit	Jurkat tox 60K	H69AR inhibit	Ecoli tolC	Ecoli WT expand	Fibroblast inh
CCOc1cc2c3c(c1)C1(C(=O)N3C(C)(C)C=C2C)C(C#N)=C(N)Oc2cc(O)ccc21 (centres undefined)	46	-2	33*	57	2	83
Cc1ccc(N=Cc2c(O)n(-c3ccc4c(c3)OCO4)c(=O)c3ccccc23)cc1	21*	.	9.1*	.	-6	72
CCOC(=O)C1=C(C)Nc2ncnn2C1c1cc(OC)ccc1OC (centres undefined)	95	1	91	3	2	100
COc1ccc(N2CCN(S(=O)(=O)c3ccc(OC)cc3)CC2)cc1	98	-2	97	0	.	95
C/C(N)=C(/C#N)C(=O)CSc1ncnc2ccccc12	86	-8	73	1	-5	100
CCn1cc(C(=O)OCC(=O)NCc2ccc3c(c2)OCO3)c(=O)c2ccc(C)nc21	91	-5	11*	-4	-5	106
CCn1c(SCc2nc3ccccc3c(=O)[nH]2)nnc1-c1cccnc1	67	8	93	-19	0	102
Cc1nn(-c2ccccn2)c2nc(-c3cccs3)cc(C(=O)N3CCOCC3)c12	108	4	46	-13	1	94
Cc1cc(NC(=O)CC23CC4CC(C2)CC(CC(=O)Nc2cc(C)on2)(C4)C3)no1	83	3	95	7	-1	97
